Assay results published in ChEMBL document CHEMBL3400039, “Design, synthesis and in vitro cell-based evaluation of the anti-cancer activities of hispolon analogs” (Bioorg Med Chem, 2015).
Active and inactive are the calls of the source. The calls are words filed in the database; no cut-off is given here.

How the values were obtained:
[1] = (§1) Cytotoxicity against human PC3 cells after 72 hrs by MTT assay; type: functional, cell-based; conditions: PC-3, 72 h
Summary of the method: (§2)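 Cells kept as adherent monolayers in DMEM with 10% FBS, 37°C, 5% CO2. Trypsin-harvested, seeded at 5 × 10^3 cells/well, then exposed to compound at 0.1 to 100 µM for 72 h. MTT (4 mg/ml) added for 4 h, formazan dissolved in DMSO, absorbance read at 570 nm. At least three experiments, each in triplicate; mean±SD.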

PC-3 [2] = assay: as §1; type: functional, cell-based; summary of the method: as §2
DU-145 [3] = assay: Cytotoxicity against human DU145 cells after 72 hrs by MTT assay; type: functional, cell-based; summary of the method: as §2
[4] = (§3) Cytotoxicity against human HCT116 cells after 72 hrs by MTT assay; type: functional, cell-based; conditions: HCT-116, 72 h; summary of the method: as §2
HCT-116 [5] = assay: as §3; type: functional, cell-based; summary of the method: as §2
[6] = (§4) Cytotoxicity against human S1 cells after 72 hrs by MTT assay; type: functional, cell-based; conditions: S1, 72 h; summary of the method: as §2
S1 = assay: as §4; type: functional, cell-based; summary of the method: as §2
MCF7 = assay: Cytotoxicity against human MCF7 cells after 72 hrs by MTT assay; type: functional, cell-based; conditions: for IC50: MCF7, 72 h; summary of the method: as §2
MDA-MB-231 = assay: Cytotoxicity against human MDA-MB-231 cells after 72 hrs by MTT assay; type: functional, cell-based; conditions: for IC50: MDA-MB-231, 72 h; summary of the method: as §2
MDCK = assay: Cytotoxicity against MDCK cells after 72 hrs by MTT assay; type: cell-based; conditions: Canis lupus familiaris; summary of the method: as §2
HEK293 [7] = assay: Cytotoxicity against HEK293 cells expressing pcDNA3.1 after 72 hrs by MTT assay; type: cell-based; conditions: Homo sapiens, HEK293, 72 h; summary of the method: as §2
HCT-116 [8] = assay: Induction of morphological changes in human HCT116 cells assessed as increase in cell size at 1 uM after 68 hrs by inverted microscopy; type: functional, cell-based
Summary of the method: (§5)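 Cells grown in DMEM/10% FBS and treated in triplicate for 68 h. Photographed with an inverted microscope at 20X alongside untreated wells. Images scored double-blind for cell size, shape, number and debris.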

PC-3 [9] = assay: Induction of morphological changes in human PC3 cells assessed as increase in cell size at 1 uM after 68 hrs by inverted microscopy; type: functional, cell-based; summary of the method: as §5
HEK293 [10] = assay: Cytotoxicity against HEK293 cells expressing ABCB1 after 72 hrs by MTT assay; type: functional, cell-based; conditions: Homo sapiens, HEK293, 72 h; summary of the method: as §2
HEK293 [11] = assay: Resistance index, ratio of IC50 for HEK293 cells expressing ABCB1 to IC50 for HEK293 cells expressing pcDNA3.1; set-up: species or system Homo sapiens
Summary of the method: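 Fold resistance is the IC50 in P-glycoprotein-overexpressing HEK293/ABCB1 cells divided by the IC50 in empty-vector HEK293/pcDNA3.1 cells. IC50s from the 72 h MTT assay; paclitaxel was the positive-control ABCB1 substrate.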

HCT-116 [12] = assay: Reduction in mitochondrial membrane potential in human HCT116 cells at 0.5 uM after 4 hrs by Mitotracker red staining based flow cytometry (reference value: 27.56%); type: functional; set-up: scale not given: the % may be the effect or the level left
Summary of the method: (§6)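 HCT-116 cells in 6-well plates, exposed in complete medium with or without compound (0.5 or 5 µM) for 4 h. Harvested and stained with MitoTracker Red for 30 min at 37°C, washed in PBS, then given Alexa Fluor 488 annexin V in annexin-binding buffer for 15 min. Flow cytometry with emission read at 530 and 585 nm; quadrant analysis against untreated control.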

HCT-116 [13] = assay: Induction of apoptosis in human HCT116 cells at 0.5 uM after 4 hrs by Alexa fluor 488 annexin V staining based flow cytometry (reference value: 5.58%); type: functional; summary of the method: as §6
HCT-116 [14] = assay: Reduction in mitochondrial membrane potential in human HCT116 cells at 5 uM after 4 hrs by Mitotracker red staining based flow cytometry (reference value: 27.56%); type: functional; set-up: scale not given: the % may be the effect or the level left; summary of the method: as §6
HCT-116 [15] = assay: Induction of apoptosis in human HCT116 cells at 5 uM after 4 hrs by Alexa fluor 488 annexin V staining based flow cytometry (reference value: 5.58%); type: functional; summary of the method: as §6
HCT-116 [16] = assay: Potency index, ratio of IC50 for hispolon to IC50 for compound for human HCT116 cells after 72 hrs by MTT assay; type: functional
Summary of the method: (§7)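 Ratio of the hispolon IC50 to the analog IC50 in the same cancer line. Both IC50s come from the 72 h MTT assay (0.1–100 µM), with survival curves fitted by the Bliss method.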

[17] = Potency index, ratio of IC50 for hispolon to IC50 for compound for human S1 cells after 72 hrs by MTT assay; type: functional; summary of the method: as §7
PC-3 [18] = assay: Potency index, ratio of IC50 for hispolon to IC50 for compound for human PC3 cells after 72 hrs by MTT assay; type: functional; summary of the method: as §7
DU-145 [19] = assay: Potency index, ratio of IC50 for hispolon to IC50 for compound for human DU145 cells after 72 hrs by MTT assay; type: functional; summary of the method: as §7
HCT-116 [20] = assay: Reduction in mitochondrial membrane potential in human HCT116 cells after 4 hrs by Mitotracker red staining based flow cytometry (reference value: 27.56%); type: functional, cell-based; summary of the method: as §6
HEK293 [21] = assay: Ratio of IC50 for HEK293 cells expressing pcDNA3.1 to IC50 for human HCT116 cells
Summary of the method: (§8)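 Selectivity ratio of the IC50 in empty-vector HEK293/pcDNA3.1 cells to the IC50 in each cancer line. IC50s from the 72 h MTT assay (0.1–100 µM, Bliss method, ≥3 experiments in triplicate).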

HEK293 [22] = assay: Ratio of IC50 for HEK293 cells expressing pcDNA3.1 to IC50 for human S1 cells; summary of the method: as §8
HEK293 [23] = assay: Ratio of IC50 for HEK293 cells expressing pcDNA3.1 to IC50 for human PC3 cells; summary of the method: as §8
HEK293 [24] = assay: Ratio of IC50 for HEK293 cells expressing pcDNA3.1 to IC50 for human DU145 cells; summary of the method: as §8
HCT-116 [25] = assay: Induction of morphological changes in human HCT116 cells up to 100 uM after 68 hrs by inverted microscopy; type: functional, cell-based; summary of the method: as §5
PC-3 [26] = assay: Induction of morphological changes in human PC3 cells up to 100 uM after 68 hrs by inverted microscopy; type: functional, cell-based; summary of the method: as §5

**Q.** For COc1cc(/C=C/C(=O)CC(C)=O)ccc1O, which IC50 [1] is on record?
**A.** 6.3 µM

**Q.** What about the Activity (PC-3 [2]) of the same compound?
**A.** Dose-dependent effect

**Q.** What about the Activity (DU-145 [3]) of the same compound?
**A.** Dose-dependent effect

**Q.** And the IC50 (DU-145 [3]; DU-145, 72 h)?
**A.** 5.2 µM

**Q.** What about the IC50 [4] of the same compound?
**A.** 1.4 µM

**Q.** What about the Activity (HCT-116 [5]) of the same compound?
**A.** Dose-dependent effect

**Q.** What about the IC50 [6] of the same compound?
**A.** 1.8 µM

**Q.** What about the Activity (S1) of the same compound?
**A.** Dose-dependent effect

**Q.** What about the Activity (MCF7) of the same compound?
**A.** Dose-dependent effect

**Q.** And the IC50 (MCF7)?
**A.** 7.4 µM

**Q.** And the Activity (MDA-MB-231)?
**A.** Dose-dependent effect

**Q.** And the IC50 (MDA-MB-231)?
**A.** 9.7 µM

**Q.** And the IC50 (MDCK)?
**A.** 13.1 µM

**Q.** What about the IC50 (HEK293 [7]) of the same compound?
**A.** 15.8 µM

**Q.** What about the Activity (HCT-116 [8]) of the same compound?
**A.** Active

**Q.** And the Activity (PC-3 [9])?
**A.** Active

**Q.** What about the IC50 (HEK293 [10]) of the same compound?
**A.** 18.9 µM

**Q.** What about the “Ratio IC50” value (HEK293 [11]) of the same compound?
**A.** 1.2

**Q.** What about the Activity (HCT-116 [12]) of the same compound?
**A.** 84.88%

**Q.** And the Activity (HCT-116 [13])?
**A.** 2.64%

**Q.** What about the Activity (HCT-116 [14]) of the same compound?
**A.** 72.74%

**Q.** And the Activity (HCT-116 [15])?
**A.** 11.69%

**Q.** And the “Ratio IC50” value (HCT-116 [16])?
**A.** 3.7

**Q.** And the Ratio IC50 [17]?
**A.** 4.7

**Q.** What about the “Ratio IC50” value (PC-3 [18]) of the same compound?
**A.** 2

**Q.** And the Ratio IC50 (DU-145 [19])?
**A.** 5.5

**Q.** And the Activity (HCT-116 [20])?
**A.** Dose-dependent effect

**Q.** And the Ratio IC50 (HEK293 [21])?
**A.** 11

**Q.** What about the “Ratio IC50” value (HEK293 [22]) of the same compound?
**A.** 9

**Q.** And the “Ratio IC50” value (HEK293 [23])?
**A.** 2

**Q.** What about the Ratio IC50 (HEK293 [24]) of the same compound?
**A.** 3

**Q.** With COc1cc(CCC(=O)CC(C)=O)ccc1O as the compound, how does the IC50 [1] read?
**A.** > 100 µM

**Q.** And the IC50 [4]?
**A.** 80.8 µM

**Q.** And the IC50 [6]?
**A.** 98.2 µM

**Q.** And the IC50 (MCF7)?
**A.** > 100 µM

**Q.** What about the IC50 (MDA-MB-231) of the same compound?
**A.** > 100 µM

**Q.** What about the IC50 (MDCK) of the same compound?
**A.** 72.5 µM

**Q.** And the Activity (HCT-116 [25])?
**A.** inactive

**Q.** And the Activity (PC-3 [26])?
**A.** inactive

**Q.** And the IC50 (HEK293 [10])?
**A.** 92.5 µM

**Q.** What about the “Ratio IC50” value (HEK293 [11]) of the same compound?
**A.** 1
